Activity calls are given as the source filed them. The calls are words filed in the database; no cut-off is given here.
Experiments:
[1] = target: T1, Cannabinoid receptor 2 (Homo sapiens, UniProt P34972); test: Displacement of [3H]-CP-55940 from human CB2 receptor expressed in HEK293 cell membranes at 1 to 10 uM after 90 mins relative to control
[2] = target: Cannabinoid receptor 1 (CB1) (Homo sapiens, UniProt P21554); test: Displacement of [3H]-CP-55940 from human CB1 receptor expressed in HEK293 cell membranes at 1 to 10 uM after 90 mins relative to control; conditions: membranes of HEK293 cells expressing human CB1 receptor, probe [3H]-CP-55940
[3] = target: T1, Cannabinoid receptor 2; test: Displacement of [3H]-CP-55940 from human CB2 receptor expressed in HEK293 cell membranes after 90 mins by radioligand binding assay
Summary of the method: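 Compounds were screened at 1 and 10 µM; those displacing over 50% were run at 0.1nM–10µM. Ki by Cheng-Prusoff from IC50. At least three experiments, duplicate.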

[4] = target: Cannabinoid receptor 1 (Homo sapiens, UniProt P21554); test: Displacement of [3H]-CP-55940 from human CB1 receptor expressed in HEK293 cell membranes after 90 mins by radioligand binding assay
[5] = system: HEK293; test: Selectivity index, ratio of Ki for human CB1 receptor expressed in HEK293 cell membranes to Ki for human CB2 receptor expressed in HEK293 cell membranes; assay type: cell-based
[6] = target: T1, Cannabinoid receptor 2
[7] = target: T1, Cannabinoid receptor 2; test: Inverse agonist activity at human CB2 receptor expressed in CHO-K1 cells assessed as increase in NKH-477-induced intracellular cAMP levels after 30 mins by luminescence assay; assay type: functional, cell-based
Summary of the method: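 CHO-K1 cells stably overexpressing human CB2, plated 30,000 cells/well and held overnight at 37 °C, 5% CO2. Compounds were added with NKH-477 (water-soluble forskolin analogue; 3x of 25µM solution) for 30 min at 37°C. cAMP was read by enzyme-fragment-complementation chemiluminescence. Values are normalized to NKH-477 alone as 100% response. Three independent experiments, triplicate.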

[8] = target: T1, Cannabinoid receptor 2; test: Antagonist activity at human CB2 receptor expressed in CHO-K1 cells assessed as increase in NKH-477-induced intracellular cAMP levels preincubated for 15 mins followed by JWH-133 addition after 30 mins by luminescence assay; assay type: functional, cell-based

T1 sequence (P34972 whole entry): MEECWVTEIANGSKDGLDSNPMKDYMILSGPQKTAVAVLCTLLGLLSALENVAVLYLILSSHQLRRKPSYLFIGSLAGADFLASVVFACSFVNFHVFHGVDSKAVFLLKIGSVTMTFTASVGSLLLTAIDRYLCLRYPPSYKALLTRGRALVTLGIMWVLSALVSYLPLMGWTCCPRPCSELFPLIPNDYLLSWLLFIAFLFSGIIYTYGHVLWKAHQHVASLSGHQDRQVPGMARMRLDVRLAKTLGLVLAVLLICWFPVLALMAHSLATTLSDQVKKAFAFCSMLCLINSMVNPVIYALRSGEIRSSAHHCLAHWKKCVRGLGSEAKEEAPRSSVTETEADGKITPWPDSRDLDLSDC
Sequence of Cannabinoid receptor 1 (CB1) (P21554 whole entry): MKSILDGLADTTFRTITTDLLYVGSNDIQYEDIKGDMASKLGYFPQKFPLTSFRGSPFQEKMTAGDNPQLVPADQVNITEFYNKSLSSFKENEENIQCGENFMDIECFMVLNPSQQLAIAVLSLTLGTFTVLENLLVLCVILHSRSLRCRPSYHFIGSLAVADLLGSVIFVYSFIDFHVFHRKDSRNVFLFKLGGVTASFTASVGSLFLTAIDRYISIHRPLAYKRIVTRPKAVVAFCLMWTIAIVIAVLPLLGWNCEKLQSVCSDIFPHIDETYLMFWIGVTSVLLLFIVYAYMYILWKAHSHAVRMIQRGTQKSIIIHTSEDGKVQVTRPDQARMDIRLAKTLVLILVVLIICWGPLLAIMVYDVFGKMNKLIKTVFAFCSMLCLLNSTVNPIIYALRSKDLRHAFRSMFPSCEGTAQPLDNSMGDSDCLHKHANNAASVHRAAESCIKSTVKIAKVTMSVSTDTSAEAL
Sequence of Cannabinoid receptor 1 (P21554 whole entry): as above

| Structure (SMILES) | inhibition [1] [%] | inhibition at 1.5 h, up to 10 µM [2] [%] | Ki [3] [nM] | Ki [4] [nM] | Ratio Ki [5] | IC50 [6] [nM] | Activity [7] | Activity [8] |
| --- | --- | --- | --- | --- | --- | --- | --- | --- |
| CCOC(=O)c1cc(-c2ccccc2)sc1NS(=O)(=O)c1cccc2ccccc12 | > 50 | > 50 | > 10000 | > 10000 | – | – | – | – |
| CCc1c(C(=O)Nc2ccc3ccccc3c2)cc(C)n1-c1ccccc1 | > 50 | > 50 | 57 | 633 | 11.1 | – | – | – |
| Cc1cc(C(=O)Nc2ccc3ccccc3c2)c(C)n1-c1ccccc1 | > 50 | > 50 | 58.3 | 281 | 4.82 | – | – | – |
| CCOC(=O)c1cc(-c2ccccc2)sc1N(S(=O)(=O)c1ccc2ccccc2c1)S(=O)(=O)c1ccc2ccccc2c1 | > 50 | > 50 | > 10000 | > 10000 | – | – | – | – |
| Cc1cc(C(=O)NC2CCCCC2)c(C)n1-c1ccccc1 | > 50 | > 50 | 168 | > 10000 | > 59.6 | – | – | – |
| CCOC(=O)c1c(NC(=O)C23CC4CC(CC(C4)C2)C3)sc2c1CCCC2 | > 50 | > 50 | 2.15 | 1010 | 469 to 500 | 475 | – | – |
| CCOC(=O)c1c(NS(=O)(=O)c2ccccc2)sc2c1CCCC2 | > 50 | > 50 | 1990 | > 10000 | > 5.02 | – | – | – |
| CCOC(=O)c1cc(-c2ccccc2)sc1NC(=O)c1cccc2ccccc12 | > 50 | > 50 | 59.8 | > 10000 | > 167 | – | – | – |
| Cc1cc(C(=O)NC(C)c2ccccc2)c(C)n1-c1ccccc1 (configuration not stated) | > 50 | > 50 | 546 | 2620 | 4.8 | – | – | – |
| CCOC(=O)c1cc(-c2ccccc2)sc1NS(C)(=O)=O | > 50 | > 50 | > 10000 | > 10000 | – | – | – | – |
| CCc1c(C(=O)Nc2cccc3ccccc23)cc(C)n1-c1ccccc1 | > 50 | > 50 | 20 | 505 | 25 | – | – | – |
| CCOC(=O)c1c(N)sc2c1CCCC2 | > 50 | > 50 | > 10000 | > 10000 | – | – | – | – |
| CCOC(=O)c1cc(-c2ccccc2)sc1NC(=O)c1ccc2ccccc2c1 | > 50 | > 50 | > 10000 | > 10000 | – | – | – | – |
| CCc1c(C(=O)NCCc2ccccc2)cc(C)n1-c1ccccc1 | > 50 | > 50 | 718 | > 10000 | > 13.9 | – | – | – |
| CCOC(=O)c1cc(-c2ccccc2)sc1NS(=O)(=O)c1ccc(Cl)cc1 | > 50 | > 50 | > 10000 | > 10000 | – | – | – | – |
| CCOC(=O)c1c(NC(=O)c2ccc3ccccc3c2)sc2c1CCCC2 | > 50 | > 50 | 1790 | > 10000 | > 5.6 | – | – | – |

| Structure (SMILES) | inhibition [1] [%] | inhibition at 1.5 h, up to 10 µM [2] [%] | Ki [3] [nM] | Ki [4] [nM] | Ratio Ki [5] | IC50 [6] [nM] | Activity [7] | Activity [8] |
| --- | --- | --- | --- | --- | --- | --- | --- | --- |
| CCOC(=O)c1c(NS(=O)(=O)c2ccc3ccccc3c2)sc2c1CCCC2 | > 50 | > 50 | > 10000 | > 10000 | – | – | – | – |
| CCc1c(C(=O)NC2CCCCC2)cc(C)n1-c1ccccc1 | > 50 | > 50 | 171 | 4570 | > 26.8 | – | – | – |
| CCOC(=O)c1c(NS(=O)(=O)c2ccc(Cl)cc2)sc2c1CCCC2 | > 50 | > 50 | > 10000 | > 10000 | – | – | – | – |
| CCOC(=O)c1c(NS(C)(=O)=O)sc2c1CCCC2 | > 50 | > 50 | > 10000 | > 10000 | – | – | – | – |
| Cc1cc(C(=O)NCCc2ccccc2)c(C)n1-c1ccccc1 | > 50 | > 50 | 584 | 5930 | 10.2 | – | – | – |
| CCOC(=O)c1c(NC(=O)c2cccc3ccccc23)sc2c1CCCC2 | > 50 | > 50 | 16.8 | 1370 | 80 to 81.7 | – | – | – |
| CCc1c(C(=O)O)cc(C)n1-c1ccccc1 | > 50 | > 50 | > 10000 | > 10000 | – | – | – | – |
| Cc1cc(C(=O)Nc2cccc3ccccc23)c(C)n1-c1ccccc1 | > 50 | > 50 | 84.2 | 317 | 3.76 | – | – | – |
| CCOC(=O)c1c(NS(=O)(=O)c2cccc3ccccc23)sc2c1CCCC2 | > 50 | > 50 | 800 | > 10000 | > 12.5 | – | – | – |
| Cc1ccc(Cn2nc(C(=O)N[C@@H]3C(C)(C)[C@@H]4CC[C@@]3(C)C4)cc2-c2ccc(Cl)c(C)c2)cc1 | > 50 | > 50 | – | – | – | – | – | – |
| CCOC(=O)c1cc(-c2ccccc2)sc1NS(=O)(=O)c1ccccc1 | > 50 | > 50 | > 10000 | > 10000 | – | – | – | – |
| CCOC(=O)c1c(NC(=O)CCc2ccccc2)sc2c1CCCC2 | > 50 | > 50 | 112 | > 10000 | > 89.4 | – | – | – |
| Cc1cc(C(=O)O)c(C)n1-c1ccccc1 | > 50 | > 50 | > 10000 | > 10000 | – | – | – | – |
| CCc1c(C(=O)NC23CC4CC(CC(C4)C2)C3)cc(C)n1-c1ccccc1 | > 50 | > 50 | 6.15 | 1200 | 195 to 200 | 398 | Active | Active |
| CCc1c(C(=O)NC(C)c2ccccc2)cc(C)n1-c1ccccc1 (configuration not stated) | > 50 | > 50 | 540 | 3740 | 6.92 | – | – | – |
| Cc1cc(C(=O)NC23CC4CC(CC(C4)C2)C3)c(C)n1-c1ccccc1 | > 50 | > 50 | 7.59 | 518 | 68.3 | 109 | Active | Active |
